Common to all, as to format: functional
Experiment [1] has as its system Staphylococcus aureus. Put plainly: Antibacterial activity against methicillin-sensitive Staphylococcus aureus by broth liquid microdilution method. In a few lines:
(§1)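 Isolates were identified on an automated MicroScan WalkAway 96 system. Susceptibility was tested by broth microdilution following CLSI guidelines. MIC was taken as the lowest concentration giving complete inhibition of bacterial growth. S. aureus ATCC 29213 served as the control strain.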
(Dilution methods test growth across graded concentrations, often in twofold steps.)

Experiment [2] relates to Enterococcus faecium. As to the kind of experiment: Antibacterial activity against vancomycin-resistant Enterococcus faecium by broth liquid microdilution method. A digest of the protocol:
as §1

The subject of experiment [3] is Enterococcus faecalis. Put plainly: Antibacterial activity against linezolid-resistant Enterococcus faecalis by broth liquid microdilution method. In a few lines: as §1
For experiment [4], the system named is Staphylococcus aureus. Put plainly: Antibacterial activity against Staphylococcus aureus ATCC 29213 by broth liquid microdilution method. In a few lines:
as §1

Experiment [5] has as its system Staphylococcus aureus. Put plainly: Antibacterial activity against methicillin-resistant Staphylococcus aureus by broth liquid microdilution method. A digest of the protocol:
as §1

≈ marks a conversion by molar mass, not a printed value.

The MIC is the least concentration at which growth counts as inhibited.

Regarding `CC(=O)NC[C@H]1CN(c2ccc(-c3ccc(/C=N/N4CCN(C(=O)OC(C)(C)C)CC4)cc3)c(F)c2)C(=O)O1`, the minimum inhibitory concentration (MIC) in experiment [1], in experiment [2], in experiment [3] and in experiment [4] was > 2 µg/mL throughout.
Consider `CC(=O)NC[C@H]1CN(c2ccc(-c3ccc(/C=N/N4CCOCC4)cc3)c(F)c2)C(=O)O1`, for which the minimal inhibitory concentration (MIC) in experiment [5] turned out to be 0.25 µg/mL (≈ 0.568 µM); in experiment [1] it was 0.25 µg/mL (≈ 0.568 µM); in experiment [2] it was 0.5 µg/mL (≈ 1.14 µM); in experiment [3] it was 0.25 µg/mL (≈ 0.568 µM); in experiment [4], 0.5 µg/mL (≈ 1.14 µM).
With `CC(=O)NC[C@H]1CN(c2ccc(-c3ccc(/C=N/N4CCN(C(=O)c5ccncc5)CC4)cc3)c(F)c2)C(=O)O1`, the MIC in experiment [5] was 0.25 µg/mL (≈ 0.459 µM); in experiment [1], 0.125 µg/mL (≈ 0.23 µM); in experiment [2], 0.25 µg/mL (≈ 0.459 µM); in experiment [3], 0.25 µg/mL (≈ 0.459 µM); in experiment [4], 0.25 µg/mL (≈ 0.459 µM).
Take `CC(=O)NC[C@H]1CN(c2ccc(-c3ccc(/C=N/N4CCN(C(=O)c5ccc(Br)cc5)CC4)cc3)c(F)c2)C(=O)O1`: the MIC in experiment [5], in experiment [1], in experiment [2], in experiment [3] and in experiment [4] was 0.125 µg/mL (≈ 0.201 µM) throughout.
On to `C=CCN1CCN(/N=C/c2ccc(-c3ccc(N4C[C@H](CNC(C)=O)OC4=O)cc3F)cc2)CC1`, for which the minimum inhibitory concentration (MIC) in experiment [5] was 0.125 µg/mL (≈ 0.261 µM); in experiment [1], 0.125 µg/mL (≈ 0.261 µM); in experiment [2] it was 0.125 µg/mL (≈ 0.261 µM); in experiment [3] it was 0.125 µg/mL (≈ 0.261 µM); in experiment [4] it was 0.5 µg/mL (≈ 1.04 µM).
As to `CC(=O)NC[C@H]1CN(c2ccc(-c3ccc(/C=N/N4CCS(=O)(=O)CC4)cc3)c(F)c2)C(=O)O1`, the MIC in experiment [5], in experiment [1], in experiment [2], in experiment [3] and in experiment [4] was 0.25 µg/mL (≈ 0.512 µM) in each case.
Consider `CC(=O)NC[C@H]1CN(c2ccc(-c3ccc(/C=N/N4CCN(C(=O)c5ccccn5)CC4)cc3)c(F)c2)C(=O)O1`, for which the minimal inhibitory concentration (MIC) in experiment [5], in experiment [1], in experiment [2], in experiment [3] and in experiment [4] was 0.125 µg/mL (≈ 0.23 µM) in each case.
Regarding `CC(=O)NC[C@H]1CN(c2ccc(-c3ccc(/C=N/N4CCN(C(=O)c5ccccc5)CC4)cc3)c(F)c2)C(=O)O1`, the minimum inhibitory concentration (MIC) is 0.25 µg/mL (≈ 0.46 µM) in experiment [5]; 0.125 µg/mL (≈ 0.23 µM) in experiment [1]; 0.25 µg/mL (≈ 0.46 µM) in experiment [2]; 0.25 µg/mL (≈ 0.46 µM) in experiment [3]; 0.25 µg/mL (≈ 0.46 µM) in experiment [4].
Consider `COc1ccc(C(=O)N2CCN(/N=C/c3ccc(-c4ccc(N5C[C@H](CNC(C)=O)OC5=O)cc4F)cc3)CC2)cc1`, for which the MIC in experiment [5], in experiment [1], in experiment [2], in experiment [3] and in experiment [4] was 0.125 µg/mL (≈ 0.218 µM) in each case.
Consider `COC(=O)N1CCN(/N=C/c2ccc(-c3ccc(N4C[C@H](CNC(C)=O)OC4=O)cc3F)cc2)CC1`, for which the MIC in experiment [5], in experiment [1], in experiment [2], in experiment [3] and in experiment [4] was 0.125 µg/mL (≈ 0.251 µM) each time.
With `CC(=O)NC[C@H]1CN(c2ccc(-c3ccc(/C=N/N4CCN(C(=O)C(F)(F)F)CC4)cc3)c(F)c2)C(=O)O1`, the minimum inhibitory concentration (MIC) in experiment [5], in experiment [1], in experiment [2], in experiment [3] and in experiment [4] was 0.125 µg/mL (≈ 0.233 µM) each time.
Regarding `CC(=O)NC[C@H]1CN(c2ccc(-c3ccc(/C=N/N4CCN(S(C)(=O)=O)CC4)cc3)c(F)c2)C(=O)O1`, the MIC in experiment [5] is 0.5 µg/mL (≈ 0.966 µM); in experiment [1], 1 µg/mL (≈ 1.93 µM); in experiment [2], 2 µg/mL (≈ 3.86 µM); in experiment [3], 0.5 µg/mL (≈ 0.966 µM); in experiment [4] it was 1 µg/mL (≈ 1.93 µM).
On to `CC(=O)NC[C@H]1CN(c2ccc(-c3ccc(/C=N/N4CCN(C(C)=O)CC4)cc3)c(F)c2)C(=O)O1`, for which the MIC was 0.25 µg/mL (≈ 0.519 µM) in experiment [5]; 0.125 µg/mL (≈ 0.26 µM) in experiment [1]; 0.5 µg/mL (≈ 1.04 µM) in experiment [2]; 0.25 µg/mL (≈ 0.519 µM) in experiment [3]; 0.25 µg/mL (≈ 0.519 µM) in experiment [4].
`COc1cccc(C(=O)N2CCN(/N=C/c3ccc(-c4ccc(N5C[C@H](CNC(C)=O)OC5=O)cc4F)cc3)CC2)c1`: the MIC in experiment [5] is 0.25 µg/mL (≈ 0.436 µM); in experiment [1] it was 0.25 µg/mL (≈ 0.436 µM); in experiment [2] it was 1 µg/mL (≈ 1.74 µM); in experiment [3], 1 µg/mL (≈ 1.74 µM); in experiment [4] it was 0.25 µg/mL (≈ 0.436 µM).
In the case of `CC(=O)NC[C@H]1CN(c2ccc(-c3ccc(/C=N/N4CCCCC4)cc3)c(F)c2)C(=O)O1`, the MIC in experiment [5] amounted to 0.25 µg/mL (≈ 0.57 µM); in experiment [1] it was 0.25 µg/mL (≈ 0.57 µM); in experiment [2], 0.5 µg/mL (≈ 1.14 µM); in experiment [3], 0.25 µg/mL (≈ 0.57 µM); in experiment [4] it was 0.25 µg/mL (≈ 0.57 µM).
Regarding `CC(=O)NC[C@H]1CN(c2ccc(-c3ccc(/C=N/N4CCN(C(=O)c5cccnc5)CC4)cc3)c(F)c2)C(=O)O1`, the MIC in experiment [5], in experiment [1], in experiment [2], in experiment [3] and in experiment [4] was 0.125 µg/mL (≈ 0.23 µM) in each case.
`CC(=O)NC[C@H]1CN(c2ccc(-c3ccc(/C=N/N4CCN(C(=O)c5ccc(Cl)cc5)CC4)cc3)c(F)c2)C(=O)O1`: the MIC in experiment [5] was found to be 0.0675 µg/mL (≈ 0.117 µM); in experiment [1], 0.0675 µg/mL (≈ 0.117 µM); in experiment [2], 0.25 µg/mL (≈ 0.432 µM); in experiment [3], 0.25 µg/mL (≈ 0.432 µM); in experiment [4] it was 0.0675 µg/mL (≈ 0.117 µM).
In the case of `C#CCN1CCN(/N=C/c2ccc(-c3ccc(N4C[C@H](CNC(C)=O)OC4=O)cc3F)cc2)CC1`, the minimum inhibitory concentration (MIC) in experiment [5], in experiment [1], in experiment [2], in experiment [3] and in experiment [4] was 0.125 µg/mL (≈ 0.262 µM) throughout.
Regarding `CC(=O)NC[C@H]1CN(c2ccc(-c3ccc(/C=N/N4CCN(C(=O)c5ccco5)CC4)cc3)c(F)c2)C(=O)O1`, the MIC in experiment [5] was determined as 0.25 µg/mL (≈ 0.469 µM); in experiment [1], 0.125 µg/mL (≈ 0.234 µM); in experiment [2] it was 0.25 µg/mL (≈ 0.469 µM); in experiment [3], 0.25 µg/mL (≈ 0.469 µM); in experiment [4] it was 0.25 µg/mL (≈ 0.469 µM).
`CC(=O)NC[C@H]1CN(c2ccc(-c3ccc(/C=N/N4CCN(C(=O)c5cnccn5)CC4)cc3)c(F)c2)C(=O)O1`: the MIC in experiment [5], in experiment [1], in experiment [2], in experiment [3] and in experiment [4] was 0.125 µg/mL (≈ 0.229 µM) in each case.
`CC(=O)NC[C@H]1CN(c2ccc(-c3ccc(/C=N/N4CCN(C(=O)N(C)C)CC4)cc3)c(F)c2)C(=O)O1`: the minimum inhibitory concentration (MIC) in experiment [5] is 0.0675 µg/mL (≈ 0.132 µM); in experiment [1], 0.0675 µg/mL (≈ 0.132 µM); in experiment [2], 0.25 µg/mL (≈ 0.49 µM); in experiment [3], 0.25 µg/mL (≈ 0.49 µM); in experiment [4] it was 0.0675 µg/mL (≈ 0.132 µM).
Turning to `CC(=O)NC[C@H]1CN(c2ccc(-c3ccc(/C=N/N4CCN(C(=O)c5ccc(C(F)(F)F)cc5)CC4)cc3)c(F)c2)C(=O)O1`, the MIC in experiment [5], in experiment [1], in experiment [2], in experiment [3] and in experiment [4] was 0.125 µg/mL (≈ 0.204 µM) each time.
With `CC(=O)NC[C@H]1CN(c2ccc(-c3ccc(/C=N/N4CCN(C(=O)c5cccs5)CC4)cc3)c(F)c2)C(=O)O1`, the MIC stood at 0.25 µg/mL (≈ 0.455 µM) in experiment [5]; 0.25 µg/mL (≈ 0.455 µM) in experiment [1]; 0.5 µg/mL (≈ 0.91 µM) in experiment [2]; 0.5 µg/mL (≈ 0.91 µM) in experiment [3]; 0.125 µg/mL (≈ 0.227 µM) in experiment [4].
For the molecule `CC(=O)NC[C@H]1CN(c2ccc(-c3ccc(/C=N/N4CCN(Cc5ccccc5)CC4)cc3)c(F)c2)C(=O)O1`, the minimal inhibitory concentration (MIC) in experiment [5], in experiment [1], in experiment [2], in experiment [3] and in experiment [4] was 0.125 µg/mL (≈ 0.236 µM) throughout.
Regarding `CCC(=O)N1CCN(/N=C/c2ccc(-c3ccc(N4C[C@H](CNC(C)=O)OC4=O)cc3F)cc2)CC1`, the minimal inhibitory concentration (MIC) in experiment [5], in experiment [1], in experiment [2], in experiment [3] and in experiment [4] was 0.125 µg/mL (≈ 0.252 µM) in each case.
In the case of `COc1ccccc1C(=O)N1CCN(/N=C/c2ccc(-c3ccc(N4C[C@H](CNC(C)=O)OC4=O)cc3F)cc2)CC1`, the MIC was 0.125 µg/mL (≈ 0.218 µM) in experiment [5]; 0.0675 µg/mL (≈ 0.118 µM) in experiment [1]; 0.125 µg/mL (≈ 0.218 µM) in experiment [2]; 0.125 µg/mL (≈ 0.218 µM) in experiment [3]; 0.5 µg/mL (≈ 0.872 µM) in experiment [4].
As to `CC(=O)NC[C@H]1CN(c2ccc(-c3ccc(/C=N/N4CCN(C(=O)CN)CC4)cc3)c(F)c2)C(=O)O1`, the minimum inhibitory concentration (MIC) in experiment [5] came out at 0.25 µg/mL (≈ 0.503 µM); in experiment [1], 0.25 µg/mL (≈ 0.503 µM); in experiment [2], 0.5 µg/mL (≈ 1.01 µM); in experiment [3] it was 0.5 µg/mL (≈ 1.01 µM); in experiment [4], 0.125 µg/mL (≈ 0.252 µM).
Turning to `CC(=O)NC[C@H]1CN(c2ccc(-c3ccc(CNCc4cnn[nH]4)cc3)c(F)c2)C(=O)O1` [RADEZOLID], the minimal inhibitory concentration (MIC) in experiment [5], in experiment [1], in experiment [2], in experiment [3] and in experiment [4] was 0.5 µg/mL (≈ 1.14 µM) each time.

The record behind these values is ChEMBL document CHEMBL4265926, “Synthesis and antibacterial activity evaluation of novel biaryloxazolidinone analogues containing a hydrazone moiety as promising antibacterial agents” (Eur J Med Chem, 2018).
